Results reported in ChEMBL document CHEMBL1944539, “Design, synthesis, and biological evaluation of potent quinoline and pyrroloquinoline ammosamide analogues as inhibitors of quinone reductase 2” (J Med Chem, 2012).
Calls of active or inactive are those of the source. The rule behind the calls is not given here.

Tests used:
[1] = biological target: T1, Ribosyldihydronicotinamide dehydrogenase [quinone] (Homo sapiens) (UniProt P16083); assay: (§1) Inhibition of human quinone reductase 2 using NMeH as substrate by MTT assay
T1 sequence (whole entry): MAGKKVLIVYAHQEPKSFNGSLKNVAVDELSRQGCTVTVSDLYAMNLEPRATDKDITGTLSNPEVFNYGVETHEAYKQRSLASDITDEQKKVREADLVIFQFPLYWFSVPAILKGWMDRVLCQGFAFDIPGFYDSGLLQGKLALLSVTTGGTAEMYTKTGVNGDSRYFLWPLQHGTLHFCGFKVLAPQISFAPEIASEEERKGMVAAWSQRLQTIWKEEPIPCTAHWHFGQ
Procedure, shortened: (§2)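 Human QR2 (12 nM) with 25 μM NMeH and 200 μM MTT in 100 mM NaCl, 50 mM Tris pH 7.5, 0.1% Triton X-100, 23 °C; reactions started by enzyme. Formazan formation read at 612 nm; initial rates from ε 11,300 M-1cm-1. Inhibitor at varying concentrations, triplicate; IC50 from % inhibition versus zero-inhibitor control.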

[2] = biological target: T1, Ribosyldihydronicotinamide dehydrogenase [quinone] (Homo sapiens); assay: Inhibition of human quinone reductase 2 using NMeH as substrate by MTT assay relative to control
[3] = biological target: T2, Ribosyldihydronicotinamide dehydrogenase [quinone] (Homo sapiens, UniProt P16083); assay: as §1; procedure, shortened: as §2
T2 sequence (P16083 whole entry): T1 sequence (whole entry)

MCF7 = assay: Cytotoxicity against human MCF7 cells assessed as cell growth at 10 uM; type: cell-based; settings: mcf7, 10 µM
Procedure, shortened: (§3)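 Cells exposed to compound at a single concentration; read-out is growth percent relative to untreated control cultures.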

HOP-62 = assay: Cytotoxicity against human HOP62 cells assessed as cell growth at 10 uM; type: cell-based; settings: hop-62, 10 µM; procedure, shortened: as §3
SF-539 = assay: Cytotoxicity against human SF539 cells assessed as cell growth at 10 uM; type: cell-based; settings: sf-539, 10 µM; procedure, shortened: as §3
OVCAR-3 = assay: Cytotoxicity against human OVCAR3 cells assessed as cell growth at 10 uM; type: cell-based; settings: ovcar-3, 10 µM; procedure, shortened: as §3
SN12C = assay: Cytotoxicity against human SN12C cells assessed as cell growth at 10 uM; type: cell-based; procedure, shortened: as §3
UACC-62 = assay: Cytotoxicity against human UACC62 cells assessed as cell growth at 10 uM; type: cell-based; settings: uacc-62, 10 µM; procedure, shortened: as §3
HCT-116 = assay: Cytotoxicity against human HCT116 cells assessed as cell growth at 10 uM; type: cell-based; settings: hct-116, 10 µM; procedure, shortened: as §3
DU-145 = assay: Cytotoxicity against human DU145 cells assessed as cell growth at 10 uM; type: cell-based; settings: du-145, 10 µM; procedure, shortened: as §3
[4] = biological target: T1, Ribosyldihydronicotinamide dehydrogenase [quinone] (Homo sapiens); assay: Ratio of IC50 for ammosamide B to compound IC50 for human quinone reductase 2 using NMeH as substrate by MTT assay

Imax [2] [%] | IC50 [3] [µM] | Ratio IC50 [4] | Structure (SMILES) | inhibition [1] | Activity (MCF7) [%] | Activity (HOP-62) [%] | Activity (SF-539) [%] | Activity (OVCAR-3) [%] | Activity (SN12C) [%] | Activity (UACC-62) [%] | Activity (HCT-116) [%] | Activity (DU-145) [%]
– | – | – | COC(=O)C1CC2(O)C(=O)Nc3c(Cl)cc(Cl)c(c32)N1 (centres undefined) | inactive | – | – | – | – | – | – | – | –
64 | 1.5 | – | NC(=O)c1cc(C(N)=O)c2cc(I)c(N)cc2n1 | – | – | – | – | – | – | – | – | –
85.7 | 0.24 | – | COC(=O)c1cc(C(=O)OC)c2c(Cl)c(N)c(N)cc2n1 | – | – | – | – | – | – | – | – | –
89.7 | 0.15 | – | COC(=O)c1cc(C(N)=O)nc2cc(N)c(N)c(Cl)c12 | – | – | – | – | – | – | – | – | –
102 | 0.0041 | > 10 | CNc1c(Cl)c(N)c2c3c(cc(C(N)=O)nc13)C(=O)N2C | – | – | – | – | – | – | – | – | –
96 | 9 | – | COC(=O)c1cc(C(N)=O)nc2cc(NC(C)=O)cc(Cl)c12 | – | 89.58 | 103.41 | 107.48 | 120.2 | 109 | 108.54 | 104.18 | 124.6
44.8 | 7.8 | – | CN1C(=O)c2cc(C(=O)NCc3ccccc3)nc3c(Cl)cc(Cl)c1c23 | – | 95.79 | 113.2 | 97.49 | 103.52 | 107.48 | 101.93 | 103.06 | 104.81
36.6 | 22.1 | – | COC(=O)c1cc(C(=O)OC)c2c(N)c(Cl)cc(Cl)c2n1 | – | – | – | – | – | – | – | – | –
92.2 | 4 | – | COC(=O)c1cc(C(=O)OC)c2c(Cl)cc(N(C)C)cc2n1 | – | 78.61 | 114.23 | 100.61 | 115.27 | 113.39 | 109.82 | 104.18 | 138.91
87.9 | 3.3 | – | COC(=O)c1cc(C(=O)OC)c2c(Cl)cc(N)cc2n1 | – | 105.75 | 108.99 | 117.31 | 106.32 | 102.78 | 101.7 | 108.2 | 108.11
– | – | – | COC(=O)c1cc2c3c(n1)C(=O)C(=O)C(Cl)=C3N(C)C2=O | – | 94.99 | 110.6 | 106.99 | 123.43 | 102.66 | 96.96 | 104.56 | 112.19
80.5 | 1.6 | – | COC(=O)c1cc(C(N)=O)nc2cc(N(C)C)cc(Cl)c12 | – | – | – | – | – | – | – | – | –
91.1 | 5.6 | – | COC(=O)c1cc(C(=O)OC)c2c(Cl)cc(N)c(Cl)c2n1 | – | 100.27 | 104.53 | 99.06 | 109.55 | 99.49 | 97.93 | 100.36 | 108.85
46.3 | 5.8 | – | CN1C(=O)c2cc(C(N)=O)nc3c(Cl)cc(Cl)c1c23 | – | 96.11 | 105.32 | 104.34 | 108.21 | 101.49 | 90.84 | 107 | 97.82
31.5 | 25.2 | – | CN(C)C(=O)c1cc2c3c(c(Cl)cc(Cl)c3n1)N(C)C2=O | – | 122.71 | 118.26 | 101.43 | 126.09 | 106.07 | 110.63 | 102.47 | 127.34
– | – | – | COC(=O)C1CC(O)(C(=O)OC)c2c(N)c(Cl)cc(Cl)c2N1 (centres undefined) | inactive | – | – | – | – | – | – | – | –
– | > 100 | – | COC(=O)c1cc(C(=O)OC)c2c(Cl)cc(NC(C)=O)cc2n1 | – | 100.11 | 112.21 | 109.23 | 124.69 | 109.64 | 112.51 | 103.44 | 112.18
75.5 | 1.1 | – | COC(=O)c1cc(C(N)=O)nc2cc(N)cc(Cl)c12 | – | 97.23 | 109.87 | 104.82 | 110.07 | 102.63 | 102.96 | 98.84 | 105.75
83.9 | 1.5 | – | COC(=O)c1cc(C(N)=O)nc2cc(N)c(I)cc12 | – | – | – | – | – | – | – | – | –

Structure (SMILES) | Imax [2] [%] | IC50 [3] [µM] | Ratio IC50 [4] | inhibition [1] | Activity (MCF7) [%] | Activity (HOP-62) [%] | Activity (SF-539) [%] | Activity (OVCAR-3) [%] | Activity (SN12C) [%] | Activity (UACC-62) [%] | Activity (HCT-116) [%] | Activity (DU-145) [%]
CN1C(=O)c2cc(C(N)=O)nc3c(N)c(Cl)c(N)c1c23 [AMMOSAMIDE B] | 90.3 | 0.061 | – | – | 98.04 | 96.95 | 88.22 | 115.24 | 98.89 | 100.09 | 101.05 | 114.59
